CTSL1 counter-1 = Fasciola hepatica cathepsin L1 inhibitors, primary screen, counter-screen for PFM18AAP inhibitor project, biochemical, QFRET, fluorogenic peptide substrate | recombinant F. hepatica cathepsin L1, Z-Leu-Arg-MCA fluorescence | inhibition, % at 5.96 µM | 300,000 compounds, 0.49% hits | AID 1906, 2009;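 active = inhibition above the mean of all tested compounds plus 3 SD, set per screening campaign, cut at about 17% in these data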
GAA850 FXN act = FXN promoter activators, primary screen, cell-based, luciferase luminescence, HEK293 lucGAA850. HEK293 lucGAA850 FXN promoter luciferase reporter, 24 h; percent of 10 µM SAHA response. activation, % at 6 µM. 360,000 compounds, 0.56% hits;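 active = activation above the average of all compounds screened plus 3 SD, cutoff fixed separately per campaign, cut at about 7.5% in these data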
HDAC3 inhib = HDAC3 deacetylase inhibitors, primary screen, biochemical, fluorescence, cell-free homogeneous. recombinant HDAC3, fluorogenic peptide/trypsin coupled. inhibition, % at 8.3 µM. 320,000 compounds, 0.15% hits. AID 2718, 2010; in the data active = inhibition above about 26%, passing the limit was not always enough
Target sequence (O15379 whole entry, looked up): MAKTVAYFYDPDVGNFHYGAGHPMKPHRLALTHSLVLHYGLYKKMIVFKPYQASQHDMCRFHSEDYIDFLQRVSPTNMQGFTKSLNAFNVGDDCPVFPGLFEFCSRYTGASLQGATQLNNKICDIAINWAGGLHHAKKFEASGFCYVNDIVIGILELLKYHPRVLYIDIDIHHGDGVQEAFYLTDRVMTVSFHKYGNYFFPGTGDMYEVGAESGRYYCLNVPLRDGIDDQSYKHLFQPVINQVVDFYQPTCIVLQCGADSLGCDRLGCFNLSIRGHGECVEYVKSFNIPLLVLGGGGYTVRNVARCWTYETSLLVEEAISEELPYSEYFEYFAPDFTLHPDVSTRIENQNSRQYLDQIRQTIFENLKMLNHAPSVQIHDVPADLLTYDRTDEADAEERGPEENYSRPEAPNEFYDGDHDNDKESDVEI
PfM18AAP inh-1 = PfM18AAP inhibitors, malaria aminopeptidase, primary screen, biochemical, QFRET, recombinant enzyme. 290,000 compounds, 1.2% hits. inhibition, % at 7.35 µM. M18 aspartyl aminopeptidase (Plasmodium falciparum 3D7). H-Glu-NHMec fluorogenic cleavage;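 active = inhibition above the campaign mean inhibition over all tested compounds plus 3 SD, cut at about 28% in these data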
AHR act = AHR activators, primary screen, cell-based, luminescence, luciferase reporter, human | AHR-responsive luciferase reporter cells | activation, % at 5 µM | 320,000 compounds, 2.5% hits; in the data active = activation above about 47%
SENP1 inh = human SENP1 catalytic domain inhibitors, primary screen, biochemical, FRET, uHTS | Sentrin-specific protease 1 (Homo sapiens), Q9P0U3 | recombinant SENP1 catalytic domain, CyPet-SUMO1-YPet FRET cleavage | inhibition, % at 10 µM | 360,000 compounds, 0.21% hits | AID 624204, 2012;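 active = inhibition at least 30% at 10 µM, raw YFP signal under a set limit, fluorescence ratio 0.5 to 1.5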
Target sequence (Q9P0U3 419-644 limits assumed): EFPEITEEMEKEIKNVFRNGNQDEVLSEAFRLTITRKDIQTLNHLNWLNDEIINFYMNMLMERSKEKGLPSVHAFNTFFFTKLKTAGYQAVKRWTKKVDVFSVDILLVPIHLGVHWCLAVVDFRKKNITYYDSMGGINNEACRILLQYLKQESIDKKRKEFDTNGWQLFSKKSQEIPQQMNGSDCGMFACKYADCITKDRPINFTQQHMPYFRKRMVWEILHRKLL
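Test system: hSENP1 catalytic domain, recombinant; Amount: 20 pM final SENP1 enzyme; Medium: Tris pH 8 buffer plus EDTA, NaCl, BME, BSA, NP40, catalase; Schedule: 50 min enzyme reaction, room temperature, light-protected; Technique: FRET fluorescence in CFP and YFP emission channels; Controls: no-enzyme wells low, DMSO-plus-enzyme wells high control.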
PfM18AAP inh-2 = PfM18AAP inhibitors, malaria aminopeptidase, confirmation, biochemical, QFRET, recombinant enzyme, triplicate; H-Glu-NHMec fluorogenic cleavage; shares compounds with PfM18AAP inh-1; inhibition, % at 7.35 µM; AID 2170, 2009; 2,400 compounds, 28% hits;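 active = mean inhibition over replicate wells above the hit cutoff set for the earlier primary screen, cut at about 29% in these data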
CTSL1 counter-2 = cathepsin L1 inhibitors, retest, confirmation, counter-screen for PFM18AAP inhibitor project, biochemical, QFRET, triplicate; shares compounds with PfM18AAP inh-1; purified cathepsin L1, Z-Leu-Arg-MCA fluorescence; inhibition, % at 5.96 µM; 2,400 tested, under 10 active; AID 2178, 2009;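 active = average inhibition across replicates above the hit cutoff set in the earlier primary screen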
A number is an active result; i = inactive; nt = not tested or not shown. Rows were chosen to be rich in hits. Some 4.2% of all compounds tested hit in one or more screens of this group.

SMILES | CTSL1 counter-1 | GAA850 FXN act | HDAC3 inhib | PfM18AAP inh-1 | AHR act | SENP1 inh | PfM18AAP inh-2 | CTSL1 counter-2
Cc1c(O)ccc(C(=O)CN2CCN(c3ccccc3F)CC2)c1O | i | i | i | i | i | i | nt | nt
O=C(NNC(=O)c1cccc2ccccc12)c1cccc(Cl)c1 | nt | i | nt | nt | nt | i | nt | nt
COc1cc([N+](=O)[O-])c2ncsc2c1 | i | i | i | i | i | i | nt | nt
COc1ccc(-c2csc(N3C(=O)CNC3=S)n2)cc1 | i | i | i | i | i | i | nt | nt
CC(OC(=O)c1cccc(-n2cnnn2)c1)C(=O)Nc1ccc(F)cc1Cl (centres undefined) | i | i | i | nt | i | i | nt | nt
Oc1ccc(NCc2ccc(OCc3ccccc3)cc2)cc1 | nt | i | i | 46 | nt | i | i | i
Cc1cc(C)nc(SCC(=O)Nn2cnnc2)n1 | i | i | i | 53 | i | i | 41 | i
CN1CCN(C(=O)c2sc(=S)n(-c3ccccc3)c2N)CC1 | i | i | i | 49 | i | i | i | i
O=C(CSc1cn[nH]n1)Nc1cccc(C(=O)O)c1 | i | i | i | 54 | i | i | i | i
O=C1NN(c2ccccc2)C(=O)/C1=C\c1coc2ccc(O)cc2c1=O | i | i | i | 37 | i | i | i | i
COc1ccc(NC(=S)NCCCc2ccccc2)cc1 | i | i | i | i | i | i | nt | nt
Cc1ccc(-c2nc3cc(Cl)ccc3o2)cc1 | i | i | i | i | i | i | nt | nt
COc1ccccc1C(=O)C1CCCN(C(=O)c2cccc(Cn3cccn3)c2)C1 (centres undefined) | i | i | i | i | i | i | nt | nt
O=C(CSc1nnnn1-c1cccc(O)c1)NC1CC1 | i | i | i | i | i | i | nt | nt
CCC1(CC)NC(=O)N(CC(=O)OCC(=O)Nc2ccc(OC(F)(F)F)cc2)C1=O | nt | i | i | nt | i | i | nt | nt
O=C(CN1CCN(c2ccccc2F)CC1)c1ccc(O)c(O)c1 | nt | i | i | 60 | nt | i | 37 | i
CCOC(=O)C1C(=O)C=C(c2cccs2)CC1c1ccccc1 (centres undefined) | i | i | i | 56 | i | i | i | i
COC(=O)C1=C(C(=O)c2ccccc2)C(c2cccs2)n2nnnc2N1 (centres undefined) | i | i | i | 55 | i | i | i | i
N#Cc1c(C(F)(F)F)cc(-c2ccco2)nc1SCc1ccncc1 | i | i | i | 44 | i | i | i | i
CC(NC(=O)/C(C#N)=C/c1cccs1)c1ccccc1 (centres undefined) | i | i | i | i | i | i | nt | nt
CCOc1ccc2c(c1)S/C(=C\c1cccs1)C(=O)N2 | i | i | i | 34 | i | i | i | i
Cc1ccc(-c2cc(C(=O)NCc3cccs3)no2)cc1 | i | i | i | i | i | i | nt | nt
O=C(Nc1ccc([N+](=O)[O-])cc1)Nn1cnnc1 | i | i | i | 81 | i | i | 72 | i
CCOc1ccc2[nH]c3c(NCCc4ccc(OC)c(OC)c4)ncnc3c2c1 | i | i | i | i | i | i | nt | nt
COCCCn1cc(CN2CC(N3CCN(CCO)CC3)CS2(=O)=O)nn1 (centres undefined) | nt | nt | nt | nt | nt | i | nt | nt
SMILES | CTSL1 counter-1 | GAA850 FXN act | HDAC3 inhib | PfM18AAP inh-1 | AHR act | SENP1 inh | PfM18AAP inh-2 | CTSL1 counter-2
CC(C)(C)c1ccc(NNC(=O)C2CCC2)cc1 | i | i | i | 40 | 73 | i | i | i
O=C(NNc1nc2ccccc2o1)c1ccccc1 | i | i | i | 41 | i | i | i | i
NC(=O)NC(=O)C(Nc1ccc(N2CCCCC2)cc1)c1ccccc1 (centres undefined) | i | i | i | 41 | i | i | i | i
CCCCOc1ccc(N(CC(=O)NCc2ccccc2)C(=O)c2csnn2)cc1 | i | i | i | i | i | i | nt | nt
COC(=O)CCC(=O)Nc1sc(C)c(C)c1C(N)=O | i | i | i | 43 | i | i | i | i
COC(=O)C1=C(O)/C(=C\c2ccc(O)c(OC)c2)N=C1C | i | i | i | 55 | i | i | i | i
O=C1OCCC1=COCCCCCOC=C1CCOC1=O | nt | i | nt | nt | nt | i | nt | nt
CC(=O)c1c(C)[nH]c(C(=O)NCCc2ccc(Cl)cc2)c1C | i | i | i | 61 | i | i | i | i
O=C(O)c1ccc(N/N=C2/CCCc3ccccc32)cc1 | i | i | i | 34 | i | i | i | i
COc1ccccc1Cc1nnc(NC(=O)C2CCN(C(=O)c3ccco3)CC2)s1 | i | i | i | 42 | i | i | i | i
Cc1cc(-c2ccc(Cl)cc2)c2cnn(C(C)C)c2n1 | i | i | i | i | i | i | nt | nt
COc1cc(/C=C2\CC/C(=C\c3cc(OC)c(O)c(OC)c3)C2=O)cc(OC)c1O | i | i | i | 51 | i | i | 48 | i
COc1cc(C(C[N+](=O)[O-])c2c(C)cc3ccccn23)ccc1O (centres undefined) | i | i | i | 40 | i | i | i | i
COc1ccc(S(=O)(=O)N2CCN(C(=O)c3ccc(=O)[nH]n3)CC2)cc1OC | nt | i | nt | nt | nt | i | nt | nt
O=C(NNc1cccc(Cl)n1)Nc1cccc(Cl)c1 | i | i | i | 52 | i | i | 49 | i
CC(C)CCNC(=O)C1CCN(S(=O)(=O)c2ccc(-n3cnnn3)cc2)CC1 | i | i | i | i | i | i | nt | nt
CCN(C(=O)c1ccc(NC(=O)C2CCCCC2C(=O)O)cc1)c1ccccc1 (centres undefined) | nt | i | nt | nt | nt | i | nt | nt
CC(=O)N(c1ccc2oc(=O)sc2c1)S(=O)(=O)c1cccs1 | i | i | i | 40 | i | i | i | i
Cc1cccc(C)c1NC(=O)C(c1cc2ccccc2o1)N1CCC(c2ccccc2)CC1 (centres undefined) | nt | nt | nt | nt | nt | i | nt | nt
Nc1nc(=S)c2ncn(C3CCCCC3)c2[nH]1 | nt | i | nt | nt | nt | i | nt | nt
O=C(c1ccccc1)c1ccc(Sc2ccc([N+](=O)[O-])cc2)cc1 | i | i | i | i | i | i | nt | nt
CNC(=S)NNC(=O)c1sccc1C | i | i | i | 35 | i | i | i | i
O=C(Nc1ccc2c(c1)OCO2)c1cc(C2CCCCN2S(=O)(=O)Cc2ccccc2)on1 (centres undefined) | nt | i | nt | nt | nt | i | nt | nt
O=C(NNS(=O)(=O)c1ccc(F)cc1)c1ccc2c(c1)OCO2 | i | i | i | 50 | i | i | i | i
COc1cc2ccccc2cc1C(=O)N/N=C/c1ccc2c(c1)OCO2 | nt | i | i | i | nt | i | nt | nt
